# Compound activity from PubChem.
# This is one part of a sample in which hits are shown more often than they occur.
# PfG6PD inh: PfG6PD enzyme inhibitors, primary screen, biochemical, fluorescence intensity, uHTS. PfGluPho enzyme, NADPH resazurin-diaphorase fluorescence. inhibition, % at 20 µM. 350,000 tested, 0.78% active. AID 504690, 2011;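 active = inhibition reaching at least a set limit at 20 µM in the primary screen, cut at about 59% in these data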;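 also: 0% = DMSO wells with substrate and 100% = DMSO wells lacking glucose-6-phosphate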
# G6PDH CS: L. mesenteroides G6PDH inhibitors, counter-screen for G6PDH-coupled screening assays, biochemical, Leuconostoc mesenteroides enzyme | Purified L. mesenteroides G6PDH, diaphorase/resazurin coupled fluorescence, 45 min | inhibition, % at 5 µM | 200,000 tested, 0.12% active
# Lmaj promast: Leishmania major promastigote growth inhibition, primary screen; Leishmania major promastigotes, resazurin fluorescence viability; inhibition, % at 10 µM; 200,000 tested, 9% active; AID 1063, 2008;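 also: promastigotes grown with compound for 44 hours at 28 °C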
# Redox H2O2 prof: compounds producing H2O2 with reducing agent – biochemical, NIH compound library profiling, artefact control for MLSCN library redox annotation, primary screen | DTT-dependent redox cycling H2O2, phenol red/HRP absorbance; 100% = 100 µM peroxide control, 0% = buffer | activation, % at 10 µM | 200,000 tested, 0.03% active | AID 878, 2007;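 active = activation of at least 50% relative to the plate's high and low controls in the primary single-dose screen; inactive = activation below 50%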;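 also: compound incubated with DTT at 0.8 mM final as the reducing agent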
# Diaphorase inh: diaphorase inhibitors and chemical oxidizers, primary screen, counter-screen for diaphorase-coupled primary assays, biochemical, uHTS, resorufin fluorescence. diaphorase resazurin-to-resorufin fluorescence, NADH, 16 min; bacterial (C. kluyveri) enzyme, not human. inhibition, % at 20 µM. 190,000 tested, 0.69% active;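 active = primary screen inhibition at 20 µM above a set limit, cut at about 50% in these data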;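 also: plate controls were DMSO with full reaction for no effect and wells lacking NADH for full effect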
#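 Test system: bacterial diaphorase enzyme (C. kluyveri); Quantity: 0.14 U/mL diaphorase, enzyme working solution; Times: reaction incubation of 16 min at room temperature; Measured by: fluorescence of resorufin formed from resazurin, Ex 544/Em 590 nm; Benchmarks: positive control minus NADH, DMSO neutral control.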
# Diaphorase act: compounds boosting diaphorase resazurin reduction – biochemical, uHTS, resorufin fluorescence, counter-screen for diaphorase-coupled primary assays, primary screen; Diaphorase/resazurin coupled assay, 16 min; stronger effect = higher value; 1 = vehicle wells, 0 = NADH-free wells; activation factor at 20 µM; 190,000 tested, 0.005% active; AID 1229, 2008;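 active = diaphorase activity raised at least twofold by the compound at 20 µM; inactive = activation factor below 2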
#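 Material: Purified diaphorase enzyme from Clostridium kluyveri | Buffer or medium: 50 mM HEPES pH 7.4 with 4.542 mM MgCl2, 0.005% Tween 20 | Times: 16 min enzyme reaction, ambient temperature | Signal: Red resorufin fluorescence at 544/590 nm excitation/emission | Measure: Increased resorufin signal from activators or reducing compounds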
# Active calls of the source: *; nt = no result given. Rule as the data show it, unless noted: active = inhibition above about 50%; inactive = the rest.
SMILES,PfG6PD inh,G6PDH CS,Lmaj promast,Redox H2O2 prof,Diaphorase inh,Diaphorase act
Cc1ccc(/C=C2\CCC3=C2OC(N)=C(C#N)C3c2ccc(C)cc2)cc1 (stereo not drawn),14,10,100*,-3,15,0.9
S=C(c1ccc(N2CCOCC2)cc1)N1CCCCC1,-2,13,81*,4,9,0.9
Cc1ccc2c(C)nc(NC3=NCN(CCc4ccccc4)CN3)nc2c1,nt,12,nt,nt,4,1
CCCCOc1ccc(Br)cc1CSC(=N)N,10,-4,99*,1,4,1
CCOC(=O)C1CCCN(S(=O)(=O)c2ccc(Br)s2)C1 (stereo not drawn),-5,-2,-4,3,-3,1
COc1ccc(CCC(=O)Nc2ccc(S(=O)(=O)N3CCOCC3)cc2)cc1OC,-23,nt,nt,nt,nt,nt
COc1ccccc1NC(=O)C(=O)N/N=C/c1cccs1,-12,-16,55*,0,11,0.9
Cc1cccc2nc(-c3ccccc3)nc(N3CCC(O)(c4ccc(Cl)cc4)CC3)c12,9,5,79*,0,13,0.9
O=[N+]([O-])c1ccc(N2CCOCC2)cc1O,1,nt,nt,nt,nt,nt
COc1ccc2c(Cl)c(C(=O)N/N=C/c3ccc4c(c3)OCO4)sc2c1,-13,-4,97*,-4,-16,1.2
O=C(N/N=C/c1c[nH]c2ccccc12)c1ccncc1,-13,-4,56*,0,-8,1.1
COCCC(=O)N1CCC(Oc2ccc(C(=O)N3CCC(N(C)C)C3)cc2)CC1 (stereo not drawn),4,nt,nt,nt,nt,nt
O=S(=O)(c1ccc(S(=O)(=O)N2CCCC2)cc1)N1CCCCC1,2,nt,nt,nt,nt,nt
Cc1ccc2oc(-c3cccc(NC(=S)NC(=O)/C=C/c4ccco4)c3)nc2c1,14,0,100*,-6,13,0.9
O=C1C(Cl)=C(N2CCC(C(=O)O)CC2)C(=O)c2ccccc21,43,nt,nt,nt,nt,nt
O=C(N/C(=C\c1ccccc1)C(=O)N1CCN(CCO)CC1)c1ccccc1,-22,0,2,0,8,0.9
COc1ccc(CCN2C(=O)CC(NNC(=O)c3ccccc3Br)C2=O)cc1OC (stereo not drawn),-8,14,56*,nt,19,0.8
CCOC(=O)N1CCN(c2cc(NCCO)c([N+](=O)[O-])c3nonc23)CC1,15,6,1,0,49,0.5
C=CCn1c(=O)c(C(=O)NC(C)c2ccccc2)c(O)c2ccccc21 (stereo not drawn),-5,nt,nt,nt,nt,nt
COc1ccc(C(=O)/C=C/c2ccc(OC)cc2OC)c(O)c1,8,4,-5,0,18,0.8
CN(C)CC/C=C1/c2ccccc2CS(=O)(=O)c2ccccc21,-7,nt,nt,nt,nt,nt
CCOC(=O)N1CCc2c(sc(NC(=O)c3ccc(S(=O)(=O)N4CCCC4)cc3)c2C#N)C1,-28,3,57*,0,10,0.9
COc1ccc(Nc2ncnc3ccccc23)cc1,32,-3,12,0,2,1
COc1ccc(CN2CCC3CC2c2cc(Cl)ccc23)cc1 (stereo not drawn),-4,nt,nt,nt,nt,nt
N#CCN1C(=O)NC2(CCCc3sccc32)C1=O (stereo not drawn),-6,nt,nt,nt,nt,nt
SMILES,PfG6PD inh,G6PDH CS,Lmaj promast,Redox H2O2 prof,Diaphorase inh,Diaphorase act
COc1ccccc1CNC(=O)COC(=O)/C=C/c1cccs1,20,-4,51*,nt,11,0.9
CCC(C(=O)NCc1ccco1)N(C(=O)CNS(=O)(=O)c1ccccc1)C1CCCCC1 (stereo not drawn),3,2,40,0,6,0.9
COC(=O)c1ccc(NC(=O)CSC2=Nc3ccccc3C3CC=NN23)cc1 (stereo not drawn),-9,6,55*,1,9,0.9
O=C(/C=C/c1ccccc1[N+](=O)[O-])Nc1cccc(S(=O)(=O)NC2=NCCCCC2)c1,11,nt,nt,nt,nt,nt
CN(C)S(=O)(=O)c1ccc(N2CCCC2)c(C(=O)Nc2nc3c(ccc4ccccc43)s2)c1,1,0,97*,0,12,0.9
COc1ccc(C2C(C#N)=C(N)N(c3ccccc3)C3=C2C(=O)CCC3)cc1Cn1cc([N+](=O)[O-])cn1 (stereo not drawn),24,11,99*,-7,23,0.8
CCn1cc(/C=N\NC(=O)Cc2ccc(Cl)cc2)cn1,-16,-3,-6,0,5,0.9
Cc1c(NC(=O)C(C)OC(=O)CCc2ccccc2)c(=O)n(-c2ccccc2)n1C (stereo not drawn),-2,5,54*,0,0,1
COc1ccc(NC(=S)N2CCN(C(=O)c3ccccc3)CC2)cc1,5,1,11,-1,4,1
COc1ccccc1NC(=O)CCCCCN1C(=O)c2cccc([N+](=O)[O-])c2C1=O,13,nt,nt,nt,nt,nt
c1coc(CN2CNc3nc4ccccc4n3C2)c1,9,nt,nt,nt,nt,nt
CC(=O)c1cnc2nc(SCc3ccc(Cl)cc3)nn2c1C,-11,nt,nt,nt,nt,nt
NCCOc1ccc(C23CC4CC(CC(C4)C2)C3)cc1,-6,2,101*,-2,-29,1.3
NCCNC(=O)Cn1c(=O)c2c3c(sc2n(Cc2ccccc2)c1=O)CCCC3,1,nt,nt,nt,nt,nt
Cc1ccc(C)c(N2CCN(C(=O)c3ccc(Cn4c(=O)[nH]c5ccccc5c4=O)cc3)CC2)c1,20,0,98*,2,23,0.8
CCN(CCO)C(=O)CC(c1ccccc1)c1cc(Br)ccc1O (stereo not drawn),-11,14,50*,0,-1,1
COc1cc2c(cc1NC(=O)CSc1ccc(C)cc1)oc1ccccc12,20,1,0,2,31,0.7
Cc1ccc(-n2nnnc2SCC(=O)Nc2cccc(NC(=O)c3ccco3)c2)cc1C,1,3,66*,0,22,0.8
O=C1N/C(=C/c2ccc(Br)cc2)C(O)=C1C=NCc1ccccc1,-4,3,79*,0,0,1
Fc1ccc(C(c2nnnn2C2CCCC2)N2CCc3ccccc32)cc1 (stereo not drawn),9,2,3,-8,8,0.9
COC(=O)c1cc(=O)n(Cc2cccs2)c(=Nc2ccccc2)s1,3,nt,nt,nt,nt,nt
Brc1cc2c(cc1/C=N/Nc1nc(N3CCCCC3)nc(N3CCCCC3)n1)OCO2,nt,2,67*,2,10,0.9
